# Measured values as given in ChEMBL document CHEMBL1130758, “alpha-substituted quisqualic acid analogs: new metabotropic glutamate receptor group II selective antagonists” (Bioorg Med Chem Lett, 1998).
# Legend:
# [1] = target: T1, Glutamate receptor ionotropic, kainate (Rattus norvegicus) (UniProt P22756+Q01812+P42260+P42264+Q63273); assay: Antagonistic activity against Ionotropic glutamate receptor kainate was determined by the percentage of 45 [Ca2+] influx in cerebellar neurons at the concentration 100 uM; format: functional
# Procedure, shortened: (§1)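 Rat cerebellar neurons (7-day-old pups, 8-9 days in culture) were given 45CaCl2 (1 µCi/mL) in Locke's buffer with 1 mM Mg2+, 50 µM kainate and 1 µM MK-801, for 15 min at room temperature. After three ice-cold washes and dissolution in 0.5 M NaOH, radioactivity and protein were measured. Results are % of net kainate-alone influx, mean ± S.E.M., n=6 from two preparations.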
# [2] = target: T1, Glutamate receptor ionotropic, kainate (Rattus norvegicus); assay: Antagonistic activity against Ionotropic glutamate receptor kainate was determined by the percentage of 45 [Ca2+] influx in cerebellar neurons at the concentration 1 mM; format: functional; procedure, shortened: as §1
# [3] = target: T2, Glutamate receptor ionotropic, AMPA (Rattus norvegicus) (UniProt P19491+P19492+P19493+P19490); assay: Antagonistic activity against Ionotropic glutamate receptor AMPA was determined by the percentage of 45 [Ca2+] influx in cerebellar neurons at the concentration 1 mM; format: functional
# Procedure, shortened: (§2)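 Cerebellar neurons cultured from 7-day-old rats (used at 8-9 days) had 45Ca2+ influx (1 µCi/mL) measured over 15 min at room temperature in Locke's buffer with 1 mM Mg2+, 30 µM AMPA, 10 µM cyclothiazide and 1 µM MK-801. Cells were washed three times ice-cold, dissolved in NaOH and counted, normalized to protein. Results are % of net AMPA-alone influx, mean ± S.E.M., six measurements from two preparations.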
# [4] = target: T2, Glutamate receptor ionotropic, AMPA (Rattus norvegicus); assay: Antagonistic activity against Ionotropic glutamate receptor AMPA was determined by the percentage of 45 [Ca2+] influx in cerebellar neurons at the concentration 100 uM; format: functional; procedure, shortened: as §2
# [5] = target: Metabotropic glutamate receptor 6 (Rattus norvegicus, UniProt P35349); assay: Antagonistic activity against rat (mGluR) metabotropic glutamate receptor 6 stably expressed in chinese hamster ovary (CHO) cells; format: functional, cell-based
# [6] = target: Metabotropic glutamate receptor 4 (Rattus norvegicus, UniProt P31423); assay: Antagonistic activity against rat (mGluR) metabotropic glutamate receptor 4a stably expressed in chinese hamster ovary (CHO) cells; format: functional, cell-based
# [7] = target: Metabotropic glutamate receptor 1 (Rattus norvegicus, UniProt P23385); assay: Antagonistic activity against rat (mGluR) metabotropic glutamate receptor 1a stably expressed in chinese hamster ovary (CHO) cells; format: functional, cell-based
# Procedure, shortened: (§3)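 CHO cells expressing the receptor were labelled overnight with myo-[3H]inositol in glutamine-free medium. They were then exposed to compounds for 30 min at 37 °C in Locke's buffer (HEPES, pH 7.4) with 20 mM LiCl. Inositol phosphates were extracted for 10 min with 0.1 M HCl and separated by anion-exchange chromatography.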
# [8] = target: Metabotropic glutamate receptor 5 (Rattus norvegicus, UniProt P31424); assay: Antagonistic activity against rat (mGluR) metabotropic glutamate receptor 5a stably expressed in chinese hamster ovary (CHO) cells; format: functional, cell-based; procedure, shortened: as §3
# [9] = target: T3, Glutamate NMDA receptor (Rattus norvegicus) (UniProt P35439+Q00959+Q00960+Q00961+Q62645+Q8VHN2+Q9R1M7); assay: Antagonistic activity against NMDA ionotropic glutamate receptor was determined by the percentage of 45 [Ca2+] influx in cerebellar neurons at the concentration 100 uM; format: functional
# Procedure, shortened: (§4)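 Rat cerebellar neurons (7-day-old pups, 8-9 days in culture) were incubated for 15 min at room temperature in Mg2+-free Locke's buffer with 1 µCi/mL 45CaCl2, 100 µM NMDA, 1 µM glycine and 10 µM NBQX. Cells were washed three times with ice-cold buffer and dissolved in 0.5 M NaOH to count radioactivity and protein. Results are % of net agonist-alone influx, mean ± S.E.M. of six measurements from two culture preparations.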
# [10] = target: T3, Glutamate NMDA receptor (Rattus norvegicus); assay: Antagonistic activity against NMDA ionotropic glutamate receptor was determined by the percentage of 45 [Ca2+] influx in cerebellar neurons at the concentration 1 mM; format: functional; procedure, shortened: as §4
# Sequence of Metabotropic glutamate receptor 6 (P35349 whole entry): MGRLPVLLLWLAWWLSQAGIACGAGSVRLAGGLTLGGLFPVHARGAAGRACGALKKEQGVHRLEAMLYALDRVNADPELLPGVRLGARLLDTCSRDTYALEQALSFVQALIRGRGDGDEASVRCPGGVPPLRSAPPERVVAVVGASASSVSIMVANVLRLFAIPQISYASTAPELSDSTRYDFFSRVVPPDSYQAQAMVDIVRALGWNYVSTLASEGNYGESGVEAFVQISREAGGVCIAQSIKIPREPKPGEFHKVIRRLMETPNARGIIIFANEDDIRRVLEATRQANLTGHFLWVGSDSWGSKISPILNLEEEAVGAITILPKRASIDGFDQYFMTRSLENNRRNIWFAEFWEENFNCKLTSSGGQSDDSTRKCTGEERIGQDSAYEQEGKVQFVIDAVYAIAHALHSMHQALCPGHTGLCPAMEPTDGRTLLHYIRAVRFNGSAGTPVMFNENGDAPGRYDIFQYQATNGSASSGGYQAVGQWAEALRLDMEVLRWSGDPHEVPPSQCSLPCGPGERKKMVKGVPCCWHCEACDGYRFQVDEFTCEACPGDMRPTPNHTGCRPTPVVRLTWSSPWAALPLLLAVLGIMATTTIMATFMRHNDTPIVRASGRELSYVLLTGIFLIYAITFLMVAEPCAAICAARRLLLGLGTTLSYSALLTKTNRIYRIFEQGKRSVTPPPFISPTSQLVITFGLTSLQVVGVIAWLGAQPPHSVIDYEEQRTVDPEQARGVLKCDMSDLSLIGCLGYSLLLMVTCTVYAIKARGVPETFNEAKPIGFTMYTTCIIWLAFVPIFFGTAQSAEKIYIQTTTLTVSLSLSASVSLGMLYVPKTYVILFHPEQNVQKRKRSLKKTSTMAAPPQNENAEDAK
# Sequence of Metabotropic glutamate receptor 4 (P31423 whole entry): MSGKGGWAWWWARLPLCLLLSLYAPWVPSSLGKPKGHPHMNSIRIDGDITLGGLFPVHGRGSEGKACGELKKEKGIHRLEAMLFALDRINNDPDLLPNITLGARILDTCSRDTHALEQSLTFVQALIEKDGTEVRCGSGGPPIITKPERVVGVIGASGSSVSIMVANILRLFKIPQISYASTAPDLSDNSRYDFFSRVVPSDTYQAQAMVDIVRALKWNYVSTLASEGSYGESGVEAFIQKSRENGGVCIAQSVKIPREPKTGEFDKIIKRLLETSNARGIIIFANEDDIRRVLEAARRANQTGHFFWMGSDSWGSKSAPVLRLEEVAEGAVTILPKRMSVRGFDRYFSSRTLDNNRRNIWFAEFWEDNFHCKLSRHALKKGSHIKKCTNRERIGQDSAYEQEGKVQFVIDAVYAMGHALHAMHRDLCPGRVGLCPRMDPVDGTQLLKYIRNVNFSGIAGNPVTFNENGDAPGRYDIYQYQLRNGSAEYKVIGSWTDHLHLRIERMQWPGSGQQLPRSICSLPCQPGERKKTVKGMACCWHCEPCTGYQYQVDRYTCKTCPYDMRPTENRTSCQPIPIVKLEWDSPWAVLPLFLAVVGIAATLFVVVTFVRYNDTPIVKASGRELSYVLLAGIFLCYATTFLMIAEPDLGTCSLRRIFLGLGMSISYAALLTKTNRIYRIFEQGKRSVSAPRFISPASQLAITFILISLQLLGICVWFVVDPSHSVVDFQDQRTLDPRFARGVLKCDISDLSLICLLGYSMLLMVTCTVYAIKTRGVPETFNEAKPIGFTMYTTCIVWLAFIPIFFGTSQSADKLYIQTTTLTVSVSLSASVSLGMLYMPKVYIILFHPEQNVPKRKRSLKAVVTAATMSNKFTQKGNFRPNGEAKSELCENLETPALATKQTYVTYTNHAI
# Sequence of Metabotropic glutamate receptor 5 (P31424 whole entry): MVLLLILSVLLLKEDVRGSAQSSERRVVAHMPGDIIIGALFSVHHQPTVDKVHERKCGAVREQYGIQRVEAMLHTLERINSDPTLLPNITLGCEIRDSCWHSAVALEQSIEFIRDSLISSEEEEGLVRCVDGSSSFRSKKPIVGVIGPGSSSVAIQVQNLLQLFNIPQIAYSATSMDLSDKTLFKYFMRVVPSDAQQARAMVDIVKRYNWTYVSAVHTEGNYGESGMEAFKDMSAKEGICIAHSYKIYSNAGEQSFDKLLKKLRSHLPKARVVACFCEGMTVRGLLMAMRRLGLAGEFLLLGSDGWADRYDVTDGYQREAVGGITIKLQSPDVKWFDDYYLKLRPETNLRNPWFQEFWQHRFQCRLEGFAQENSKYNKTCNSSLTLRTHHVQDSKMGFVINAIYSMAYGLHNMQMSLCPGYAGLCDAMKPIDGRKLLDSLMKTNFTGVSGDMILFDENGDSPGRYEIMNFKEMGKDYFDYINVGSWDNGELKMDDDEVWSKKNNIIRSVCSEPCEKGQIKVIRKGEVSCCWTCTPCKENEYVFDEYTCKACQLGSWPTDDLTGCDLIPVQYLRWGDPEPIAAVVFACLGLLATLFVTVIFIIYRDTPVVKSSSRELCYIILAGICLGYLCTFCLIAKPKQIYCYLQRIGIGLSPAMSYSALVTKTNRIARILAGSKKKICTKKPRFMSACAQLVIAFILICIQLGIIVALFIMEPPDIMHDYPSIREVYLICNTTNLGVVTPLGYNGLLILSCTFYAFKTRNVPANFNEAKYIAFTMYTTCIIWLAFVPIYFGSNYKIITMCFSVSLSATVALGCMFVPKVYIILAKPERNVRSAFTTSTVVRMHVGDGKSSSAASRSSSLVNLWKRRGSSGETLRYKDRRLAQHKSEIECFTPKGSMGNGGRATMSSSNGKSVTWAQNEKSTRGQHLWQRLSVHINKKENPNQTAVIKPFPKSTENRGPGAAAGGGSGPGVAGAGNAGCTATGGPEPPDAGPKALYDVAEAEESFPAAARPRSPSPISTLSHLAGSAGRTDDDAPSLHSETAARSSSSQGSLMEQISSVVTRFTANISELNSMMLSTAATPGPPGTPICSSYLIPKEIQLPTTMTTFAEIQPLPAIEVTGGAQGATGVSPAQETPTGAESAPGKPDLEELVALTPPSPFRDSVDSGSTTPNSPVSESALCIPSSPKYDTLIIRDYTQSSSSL
# Sequence of Metabotropic glutamate receptor 1 (P23385 whole entry): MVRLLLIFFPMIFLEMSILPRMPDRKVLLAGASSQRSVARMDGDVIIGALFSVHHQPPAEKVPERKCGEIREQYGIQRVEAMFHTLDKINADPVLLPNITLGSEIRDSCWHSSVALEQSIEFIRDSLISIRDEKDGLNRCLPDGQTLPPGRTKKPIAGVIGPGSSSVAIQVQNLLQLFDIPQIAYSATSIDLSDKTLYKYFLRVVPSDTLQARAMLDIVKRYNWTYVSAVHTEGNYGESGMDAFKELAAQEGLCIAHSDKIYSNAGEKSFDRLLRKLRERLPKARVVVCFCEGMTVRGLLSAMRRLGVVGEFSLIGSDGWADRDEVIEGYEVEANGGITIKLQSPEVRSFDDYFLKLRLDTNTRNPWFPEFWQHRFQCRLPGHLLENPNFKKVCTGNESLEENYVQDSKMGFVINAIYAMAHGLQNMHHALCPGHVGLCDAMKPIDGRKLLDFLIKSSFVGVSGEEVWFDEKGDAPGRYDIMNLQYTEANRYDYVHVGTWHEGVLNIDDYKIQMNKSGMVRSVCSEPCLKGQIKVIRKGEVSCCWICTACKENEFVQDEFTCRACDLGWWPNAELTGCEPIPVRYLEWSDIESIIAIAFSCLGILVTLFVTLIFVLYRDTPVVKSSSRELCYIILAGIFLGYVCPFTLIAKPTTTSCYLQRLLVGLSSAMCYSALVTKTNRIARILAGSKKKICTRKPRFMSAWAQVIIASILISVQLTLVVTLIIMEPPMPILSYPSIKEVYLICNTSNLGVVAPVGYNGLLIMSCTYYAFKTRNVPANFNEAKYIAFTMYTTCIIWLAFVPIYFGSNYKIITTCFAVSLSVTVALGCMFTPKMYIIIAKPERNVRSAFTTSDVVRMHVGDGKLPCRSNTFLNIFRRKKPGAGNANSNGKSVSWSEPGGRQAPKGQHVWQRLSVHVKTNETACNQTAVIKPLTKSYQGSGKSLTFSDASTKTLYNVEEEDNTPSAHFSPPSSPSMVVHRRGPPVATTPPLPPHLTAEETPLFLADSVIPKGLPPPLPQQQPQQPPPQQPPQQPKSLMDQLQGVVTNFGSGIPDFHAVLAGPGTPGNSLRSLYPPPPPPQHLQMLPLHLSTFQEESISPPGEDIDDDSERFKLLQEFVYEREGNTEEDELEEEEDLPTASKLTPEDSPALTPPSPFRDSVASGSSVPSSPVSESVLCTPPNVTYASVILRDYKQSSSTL
KA effect [1],KA effect [2],AMPA effect [3],AMPA effect [4],EC50 [5],EC50 [6],EC50 [7],EC50 [8],NMDA effect [9],NMDA effect [10],Compound
71%,75%,89%,98%,> 1000 µM,> 1000 µM,~500 µM,~1000 µM,105%,30%,C[C@](N)(Cn1oc(=O)[nH]c1=O)C(=O)O
97%,105%,103%,113%,> 1000 µM,> 1000 µM,~300 µM,~300 µM,84%,52%,N[C@@](Cc1ccccc1)(Cn1oc(=O)[nH]c1=O)C(=O)O
